Consider 37 variants from the RNAGym collection of RNA variant scans (doi:10.1126/science.aae0568).

Variants at the floor of the assay were thinned out. A value given as a limit tells only on which side of the number the result lay.

The labels stand for the following.
B1: tRNA (parent)
chain: GUUCCGUUGGCGUAAUGGUAACGCGUCUCCCUCCUAAGGAGAAGACUGCGGGUUCGAGUCCCGUACGGAACG

Variants of B1 are the subject of the data set. The data set is described as follows: yeast fitness relative to wild type (ratio to wild type); higher = fitter; tRNA-Arg(CCU), competitive growth, 37 C, YPD. The essentials: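 Gene amplicons from the start population and from each of six end populations were read by 100-nucleotide paired-end sequencing. Those end populations came from pooled Saccharomyces cerevisiae strains carrying tRNA-Arg(CCU) gene variants at the native locus, competed in YPD at 37°C for 24 hours. Fitness relative to wild type was worked out from changes in genotype frequencies. Genotypes needed ≥ 100 starting reads, and estimates < 0.5 were set to 0.5.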
Turning to GUUCCGUUGGCGUAAUGGUAACGCGUCUCCCACCUAAGGAGAAGACUGCGGGUUCGAGUCCCGUACGGAACG [U32A], the yeast fitness turned out to be 0.742.

With GUUCCGUUGGCGUAAUGGUAACGCGUCUCCCCCCUAAGGAGAAGACUGCGGGUUCGAGUCCCGUACGGAACG [U32C], the yeast fitness was found to be 0.966.

On to GUUCCGUUGGCGUAAUGGUAACGCGUCUCCCACCUAAGGAGAAGUCUGCGGGUUCGAGUCCCGUACGGAACG [U32A A45U], for which the yeast fitness came out at 0.789.

As for GUUCCGUUGGCGUAAUGGUAACGCGUCUCCCCCCUAAGGGGAAGACUGGGGGUUCGAGUCCCGUACGGAACG [U32C A40G C49G], the yeast fitness came to 0.514.

Take GUUCCGUUGGCGUAAUGGUAACGCGUCUCCCCCCUGAGGAGAAGACUGCGGGUUCGAGUCCCAUACGGAACG [U32C A36G G63A]: the yeast fitness stood at 0.628.

Turning to GUUCCGUUGGCGUAAUGGUAACGCGUCUCCCCCCUAUGGAGAAGACUGCGGAUUCGAGUCCCGUAAGGAACG [U32C A37U G52A C66A], the yeast fitness is at most 0.5.

In the case of GUUCCGUUGGCGUAAUGGUAACGCGUCUCCCACCUAAGGAGAAGACUGCGGGUUCGAGUCCCUAUCGGAACG [U32A G63U U64A A65U], the yeast fitness is 0.634.

In the case of GUUCCGUUGGCGUAAUGGUAACGCGUCUCCUUCCUAAGGAGAAGACUGCGGGUCCGAGUCCCGUACGGAACG [C31U U54C], the yeast fitness came to 0.82.

As for GUUCCGUUGGCGUAAUGGUAACGCGUCUCCCCCCUGAGGAGAAGACUGCGGGUUCGAGUCCCGUACGGAACG [U32C A36G], the yeast fitness stood at 0.861.

For the variant GUUCCGUUGGCGUAAUGGUAACGCGUCUCCCACCUAAGGAGGAGACUGCGGGUUUGAGUCCCGUACGGAACG [U32A A42G C55U], the yeast fitness was at most 0.5.

Consider GUUCCGUUGGCGUAAUGGUAACGCGUCUCCCACCUAAGGUGAAGACUGCGGGUUCGAGUCCCGUACGGAACG [U32A A40U], for which the yeast fitness stood at 0.774.

For the variant GUUCCGUUGGCGUAAUGGUAACGCGUCUCCCACCUAAGGCGAAGACUGCGGGUUCGAGUCCCGUACGGAACG [U32A A40C], the yeast fitness came out at 0.694.

For GUUCCGUUGGCGUAAUGGUAACGCGUCUCCCACCUAAGGACAAGACUGCGGGUUCGAGUCCCGUUCGGAACG [U32A G41C A65U], the yeast fitness was at most 0.5.

For the variant GUUCCGUUGGCGUAAUGGUAACGCGUCUCCCACUUAAGGAGAAGACUGCGGGUUCGAGUCUCGUACGGAACG [U32A C34U C61U], the yeast fitness is 0.54.

Turning to GUUCCGUUGGCGUAAUGGUAACGCGUCUCCUUCCUAAGGAGAAGACUGCGGGUCCGAGCCCCGUACGGAACG [C31U U54C U59C], the yeast fitness stood at 0.562.

Regarding GUUCCGUUGGCGUAAUGGUAACGCGUCUCCCAUCUAAGGAGAAGACAGCGGGUUCGAGUCCCGUACGGAACG [U32A C33U U47A], the yeast fitness was determined as 0.54.

Turning to GUUCCGUUGGCGUAAUGGUAACGCGUCUCCCACAUAAGGAGAAGACUGCGGGCUCGAGUCCCGAACGGAACG [U32A C34A U53C U64A], the yeast fitness was at most 0.5.

For GUUCCGUUGGCGUAAUGGUAACGCGUCUCCUUCCCAAGGAGAAGACUGCGGGCUCGAGUCCCGUACGGAACG [C31U U35C U53C], the yeast fitness is at most 0.5.

In the case of GUUCCGUUGGCGUAAUGGUAACGCGUCUCCUUCCUAAGGAGAAGACUGCGGGUUCGAGUCCCGUACGCAACG [C31U G68C], the yeast fitness stood at 0.68.

As for GUUCCGUUGGCGUAAUGGUAACGCGUCUCCUUCCUAAGGAGAAGACUGCGGGUUCGAGUCCCGUACGAAACG [C31U G68A], the yeast fitness is 0.883.

Consider GUUCCGUUGGCGUAAUGGUAACGCGUCUCCCACCUAAGGAGAAGACUGCGGGUACGAGUCCCGUACGGAACG [U32A U54A], for which the yeast fitness is at most 0.5.

With GUUCCGUUGGCGUAAUGGUAACGCGUCUCCCCCCUUAGGAGAAGACUGCGGGUUCGAGUCUCGUACGGAACG [U32C A36U C61U], the yeast fitness was at most 0.5.

With GUUCCGUUGGCGUAAUGGUAACGCGUCUCCCCCCUUAGGAGAAGACUGCGGGUUCGAGUCGCGUACGGAACG [U32C A36U C61G], the yeast fitness is at most 0.5.

Take GUUCCGUUGGCGUAAUGGUAACGCGUCUCCCACCUAAGGAGAAGACUGCGGGUUCGACUCCCGUACGGAACG [U32A G58C]: the yeast fitness came out at 0.651.

In the case of GUUCCGUUGGCGUAAUGGUAACGCGUCUCCCACCUACGGAGAAGACUGCGGGUUCGAGUCCCGUACGGAACG [U32A A37C], the yeast fitness worked out at 0.771.

As to GUUCCGUUGGCGUAAUGGUAACGCGUCUCCCACCUAAGGAGAAGACUGCGGCUUUGAGUCUCGUAUGGAACG [U32A G52C C55U C61U C66U], the yeast fitness is at most 0.5.

As to GUUCCGUUGGCGUAAUGGUAACGCGUCUCCCACCUAAGGUCAAGAAUGCGGAUUCGAGUCCCGUACGGAACG [U32A A40U G41C C46A G52A], the yeast fitness was found to be 0.656.

GUUCCGUUGGCGUAAUGGUAACGCGUCUCCCACCUAAGGAGCAGACUGCGGGUUCGAGUCCCCUUUGGAACG [U32A A42C G63C A65U C66U]: the yeast fitness was at most 0.5.

In the case of GUUCCGUUGGCGUAAUGGUAACGCGUCUCCCCCCUACGGAGAAGACUGCGGGUUCGAGUCCCGUACGGAACG [U32C A37C], the yeast fitness came to 0.771.

Consider GUUCCGUUGGCGUAAUGGUAACGCGUCUCCCCCCUAUGGAGAAGACUGCGGGUUCGAGUCCCGUACGGAACG [U32C A37U], for which the yeast fitness came to 0.729.

Turning to GUUCCGUUGGCGUAAUGGUAACGCGUCUCCCAGCUAAGGAGAAGACUGCGGGUUCGAGUCCCGUACGGAACG [U32A C33G], the yeast fitness was found to be 0.706.

Turning to GUUCCGUUGGCGUAAUGGUAACGCGUCUCCCCCCUUAAGAGAAGACUGCAGGUUCGAGUCCCGUACGGAACG [U32C A36U G38A G50A], the yeast fitness stood at 0.584.

With GUUCCGUUGGCGUAAUGGUAACGCGUCUCCCCCCUAAGGCGAAGACUGCGGGUUCGAGUCCCGUACGGAACG [U32C A40C], the yeast fitness turned out to be 0.986.

With GUUCCGUUGGCGUAAUGGUAACGCGUCUCCCCCCUAAGGUGAAGACUGCGGGUUCGAGUCCCGUACGGAACG [U32C A40U], the yeast fitness came to 1.01.

Take GUUCCGUUGGCGUAAUGGUAACGCGUCUCCUUCCUAAGGAGAAGACUGCGGGGUCGAGUCGCGUACGGAUCG [C31U U53G C61G A70U]: the yeast fitness was at most 0.5.

Regarding GUUCCGUUGGCGUAAUGGUAACGCGUCUCCUCUCUAAGGAGAAGACUGCGGGUUCGAGUCCCGUACGGAACG [C31U U32C C33U], the yeast fitness was determined as 0.667.

GUUCCGUUGGCGUAAUGGUAACGCGUCUCCUUCCUAAGGAGAAGACUGCGGGUUCGAGCCCCGUACGGAACG [C31U U59C]: the yeast fitness stood at 1.02.
